Assay results published in ChEMBL document CHEMBL1800061 (J Med Chem, 2010).
Values after ≈ are worked out from the molar mass of the structure shown. Active and inactive are the calls of the source. The calls are words filed in the database; no cut-off is given here.

Experiments:
[1] = biological target: Calcium/calmodulin-dependent protein kinase kinase 2 (Homo sapiens, UniProt Q96RR4); test: Inhibition of CAMKKbeta assessed as residual enzyme activity at 10 uM
[2] = biological target: Myosin light chain kinase, smooth muscle (Homo sapiens) (UniProt Q15746); test: Inhibition of Smooth muscle MLCK assessed as residual enzyme activity at 10 uM
HCT-116 [3] = test: Antitumor activity against human HCT116 cells xenografted in nude BALB/c mouse assessed as decrease in tumor volume at 25 mg/kg/day, po measured after 14 days relative to control on day 1; format: functional; set-up: scale not given: the % may be the effect or the level left
Mus musculus [4] = test: Inhibition of cyclin-dependent kinase substrate RB phosphorylation at Thr 821 in nude BALB/c mouse PBMC at 75 mg/kg, po measured after 24 hrs by immunostaining and flow cytometric analysis; format: functional
How it was run: (§1)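 Seven-week-old female nu/nu-BALB/c nude mice got a single oral gavage (vehicle 28% PEG300/5% dimethylacetamide/10% HPB cyclodextrin in water). Blood was taken by cardiac puncture at 6 h or 24 h, red cells were lysed, and PBMC were fixed and permeabilized. Cells were stained with Rb, Rb pThr821, PolII or PolII pSer2 antibodies plus an Alexa488 secondary, then read by flow cytometry; n=4 (n=3 at 100 mg/kg).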

[5] = biological target: Serine/threonine-protein kinase Nek2 (Homo sapiens) (UniProt P51955); test: Inhibition of NEK2a assessed as residual enzyme activity at 10 uM
HCT-116 [6] = test: Cell cycle arrest in human HCT116 cells assessed as concomitant increase in cells at G2/M phase at 1 to 10 umol/L after 24 hrs by propidium iodide staining based flow cytometric analysis; format: functional
How it was run: (§2)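 HCT116 cells (4×10^5) were allowed to adhere for 24 h, then exposed to 1 or 10 μmol/L compound from DMSO for 24 h. Cells were fixed in 70% ethanol at 4 °C and stained overnight with RNase and propidium iodide. DNA content was read by flow cytometry. Results are from three independent experiments, with unpaired t test against the DMSO control.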

[7] = biological target: G2/mitotic-specific cyclin-B1 (Homo sapiens) (UniProt P14635); test: Inhibition of cyclin B-mediated phosphorylation of RNA pol3 in human HCT116 cells after 4 hrs by immunoblotting analysis; format: cell-based; details: HCT-116
Chain of G2/mitotic-specific cyclin-B1 (Homo sapiens) (P14635 whole entry): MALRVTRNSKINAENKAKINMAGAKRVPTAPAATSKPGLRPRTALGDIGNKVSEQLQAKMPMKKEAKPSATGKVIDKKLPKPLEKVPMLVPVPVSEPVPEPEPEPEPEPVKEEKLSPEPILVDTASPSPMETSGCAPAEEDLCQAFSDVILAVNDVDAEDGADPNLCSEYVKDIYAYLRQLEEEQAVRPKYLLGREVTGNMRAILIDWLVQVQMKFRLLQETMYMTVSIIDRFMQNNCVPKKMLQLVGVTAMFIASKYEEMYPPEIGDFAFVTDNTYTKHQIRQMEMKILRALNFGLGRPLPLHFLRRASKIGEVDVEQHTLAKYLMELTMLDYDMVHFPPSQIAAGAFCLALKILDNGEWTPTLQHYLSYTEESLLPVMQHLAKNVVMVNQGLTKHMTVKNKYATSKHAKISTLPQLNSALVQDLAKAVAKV
How it was run: (§3)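 HCT116 colon cancer cells were kept in DMEM with 10% FCS. Cells (8×10^5) were plated, dosed 24 h later, and exposed for 4 or 24 h. Whole-cell lysates were made in RIPA buffer with phosphatase and protease inhibitor cocktails and normalised by BCA protein assay. They were immunoblotted for phospho-sites, total proteins and cyclins.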

MCF7 [8] = test: Induction of apoptosis in human MCF7 cells assessed as increase in sub-G1 population at 1 to 10 umol/L after 24 hrs by […] staining based flow cytometric analysis; format: functional, cell-based
[9] = biological target: G1/S-specific cyclin-D1 (Homo sapiens) (UniProt P24385); test: Inhibition of cyclin D1 in human HCT116 cells assessed as decrease in protein level at 1 umol/L after 24 hrs by immunoblotting analysis; format: cell-based; details: HCT-116; how it was run: as §3
Chain of G1/S-specific cyclin-D1 (Homo sapiens) (P24385 whole entry): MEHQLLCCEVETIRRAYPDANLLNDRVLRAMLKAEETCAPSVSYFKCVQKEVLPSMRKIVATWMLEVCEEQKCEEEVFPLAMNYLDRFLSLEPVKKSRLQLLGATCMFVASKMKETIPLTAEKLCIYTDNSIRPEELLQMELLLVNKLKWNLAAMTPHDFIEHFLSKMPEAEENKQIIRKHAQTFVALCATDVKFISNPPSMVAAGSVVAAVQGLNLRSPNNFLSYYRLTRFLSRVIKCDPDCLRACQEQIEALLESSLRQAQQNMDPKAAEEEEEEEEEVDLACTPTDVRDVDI

[10] = Lipophilicity, log D of the compound in n-octanol:PBS at pH 7.4; format: physicochemical
[11] = biological target: Serine/threonine-protein kinase PAK 6 (Homo sapiens) (UniProt Q9NQU5); test: Inhibition of PAK6 assessed as residual enzyme activity at 10 uM
[12] = Oral bioavailability in mouse at 10 mg/kg; format: ADME, organism-based; details: in vivo
Mus musculus [13] = test: Inhibition of cyclin-dependent kinase substrate […] phosphorylation at Ser2 in po dosed nude BALB/c mouse PBMC measured after 6 hrs by immunostaining and flow cytometric analysis; format: organism-based; details: in vivo
How it was run: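 Female nu/nu-BALB/c athymic nude mice (7 weeks old) given a single oral gavage dose in 28% PEG300/5% dimethylacetamide/10% HPB cyclodextrin in water. PBMC were isolated from cardiac blood after red-cell lysis, then fixed, permeabilized and stained with primary antibodies (1:100, 1 h, RT) and an Alexa Fluor 488 secondary (1:200, 1 h). Read-out was flow cytometry; n=4 (n=3 at 100 mg/kg).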

[14] = biological target: Cyclin-dependent kinase 4 (Homo sapiens) (UniProt P11802); test: Inhibition of CDK4-mediated phosphorylation of […] in human HCT116 cells after 4 hrs by immunoblotting analysis; format: cell-based; details: HCT-116; how it was run: as §3
HCT-116 [15] = test: Antitumor activity against human HCT116 cells xenografted in po dosed nude BALB/c mouse assessed as decrease in tumor volume measured after 14 days relative to control on day 1; format: functional, organism-based
[16] = Aqueous solubility of the compound in PBS as pH 7.4; format: physicochemical
MCF7 [17] = test: Antiproliferative activity against human MCF7 cells after 72 hrs by sulforhodamine B assay; format: functional; details: MCF7, 72 h
How it was run: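 Cell lines were grown in DMEM with 10% FCS and treated with increasing concentrations for 72 h. Growth was read by sulforhodamine B staining and GI50 was derived. Values are means of at least three replicates with SD.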

[18] = biological target: Tyrosine-protein kinase Lck (Homo sapiens) (UniProt P06239); test: Inhibition of Lck assessed as residual enzyme activity at 10 uM
Chain of Tyrosine-protein kinase Lck (Homo sapiens) (P06239 2-509 limits assumed): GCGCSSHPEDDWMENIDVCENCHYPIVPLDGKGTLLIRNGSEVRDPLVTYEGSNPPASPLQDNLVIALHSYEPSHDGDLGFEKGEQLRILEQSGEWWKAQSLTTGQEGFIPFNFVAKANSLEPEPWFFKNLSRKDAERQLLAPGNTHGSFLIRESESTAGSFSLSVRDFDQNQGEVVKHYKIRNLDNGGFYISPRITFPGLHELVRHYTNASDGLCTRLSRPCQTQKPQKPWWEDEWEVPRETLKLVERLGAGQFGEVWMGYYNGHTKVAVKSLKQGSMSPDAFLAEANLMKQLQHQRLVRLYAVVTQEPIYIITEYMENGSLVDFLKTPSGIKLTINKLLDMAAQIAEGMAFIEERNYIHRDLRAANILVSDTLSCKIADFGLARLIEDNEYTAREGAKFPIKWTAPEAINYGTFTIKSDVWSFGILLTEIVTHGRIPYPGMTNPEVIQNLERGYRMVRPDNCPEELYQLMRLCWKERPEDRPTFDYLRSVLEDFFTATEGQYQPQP

[19] = biological target: MAP kinase-activated protein kinase 5 (Homo sapiens) (UniProt Q8IW41); test: Inhibition of PRAK assessed as residual enzyme activity at 10 uM
[20] = biological target: Serine/threonine-protein kinase PLK1 (Homo sapiens) (UniProt P53350); test: Inhibition of PLK1 assessed as residual enzyme activity at 10 uM
[21] = biological target: Cyclin-dependent kinase 6 (Homo sapiens) (UniProt Q00534); test: Inhibition of CDK6-mediated phosphorylation of RB protein in human HCT116 cells after 4 hrs by immunoblotting analysis; format: cell-based; details: HCT-116; how it was run: as §3
Chain of Cyclin-dependent kinase 6 (Homo sapiens) (Q00534 whole entry): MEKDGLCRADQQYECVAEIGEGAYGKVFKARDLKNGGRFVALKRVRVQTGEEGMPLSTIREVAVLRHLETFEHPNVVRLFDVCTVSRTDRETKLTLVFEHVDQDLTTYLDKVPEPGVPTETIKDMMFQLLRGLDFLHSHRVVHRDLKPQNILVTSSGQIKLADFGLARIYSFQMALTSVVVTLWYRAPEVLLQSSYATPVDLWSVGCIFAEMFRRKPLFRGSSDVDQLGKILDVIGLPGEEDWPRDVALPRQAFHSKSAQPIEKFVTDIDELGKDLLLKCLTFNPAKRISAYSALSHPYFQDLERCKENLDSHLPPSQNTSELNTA

[22] = biological target: Mitogen-activated protein kinase 3 (Homo sapiens, UniProt P27361); test: Inhibition of ERK1
Chain of Mitogen-activated protein kinase 3 (P27361 whole entry): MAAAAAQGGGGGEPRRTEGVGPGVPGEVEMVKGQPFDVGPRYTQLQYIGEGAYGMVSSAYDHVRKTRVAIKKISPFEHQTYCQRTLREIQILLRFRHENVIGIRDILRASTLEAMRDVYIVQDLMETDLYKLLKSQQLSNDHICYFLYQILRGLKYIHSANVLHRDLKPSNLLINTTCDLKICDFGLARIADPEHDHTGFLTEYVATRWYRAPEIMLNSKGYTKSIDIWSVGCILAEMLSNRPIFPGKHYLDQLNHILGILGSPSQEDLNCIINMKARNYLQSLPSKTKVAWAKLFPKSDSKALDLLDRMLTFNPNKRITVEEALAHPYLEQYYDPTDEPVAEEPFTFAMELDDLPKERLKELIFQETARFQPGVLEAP

[23] = biological target: Cyclin-dependent kinase 4/cyclin D1 (Homo sapiens, UniProt P11802); test: Inhibition of CDK4/cyclinD1 assessed as amount of ATP […] by luciferase activity based PKLight assay; format: protein-complex assay
How it was run: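 Purified recombinant CDK4/cycD1, CDK6/CycD1, CDK7/CycH/MAT1 or CDK9/CycT run with the supplier's substrate peptides under the manufacturer's protocol. Inhibition was read as ATP left at the end of the reaction, measured by luciferase luminescence (PKLight).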

HCT-116 [24] = test: Cell cycle arrest in human HCT116 cells assessed as concomitant increase in cells at S phase at 1 to 10 umol/L after 24 hrs by propidium iodide staining based flow cytometric analysis; format: functional; how it was run: as §2
[25] = Elimination half life in mouse at 10 mg/kg, po; format: ADME, organism-based; set-up: dose 10 mg/kg, route oral; details: in vivo, read-out: beta t1/2
How it was run: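 Mice given 10 mg/kg by the ip, iv or oral route. Plasma levels were measured at 8 time points, with 3 animals per route for po and iv. Parameters came from a noncompartmental model. AUCINF was extrapolated to infinity, and bioavailability was calculated from AUCINF. The terminal slope used 3 points.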

[26] = biological target: Insulin receptor (Homo sapiens) (UniProt P06213); test: Inhibition of Histidine tagged-IR assessed as residual enzyme activity at 10 uM
Chain of Insulin receptor (Homo sapiens) (P06213 28-758 limits assumed): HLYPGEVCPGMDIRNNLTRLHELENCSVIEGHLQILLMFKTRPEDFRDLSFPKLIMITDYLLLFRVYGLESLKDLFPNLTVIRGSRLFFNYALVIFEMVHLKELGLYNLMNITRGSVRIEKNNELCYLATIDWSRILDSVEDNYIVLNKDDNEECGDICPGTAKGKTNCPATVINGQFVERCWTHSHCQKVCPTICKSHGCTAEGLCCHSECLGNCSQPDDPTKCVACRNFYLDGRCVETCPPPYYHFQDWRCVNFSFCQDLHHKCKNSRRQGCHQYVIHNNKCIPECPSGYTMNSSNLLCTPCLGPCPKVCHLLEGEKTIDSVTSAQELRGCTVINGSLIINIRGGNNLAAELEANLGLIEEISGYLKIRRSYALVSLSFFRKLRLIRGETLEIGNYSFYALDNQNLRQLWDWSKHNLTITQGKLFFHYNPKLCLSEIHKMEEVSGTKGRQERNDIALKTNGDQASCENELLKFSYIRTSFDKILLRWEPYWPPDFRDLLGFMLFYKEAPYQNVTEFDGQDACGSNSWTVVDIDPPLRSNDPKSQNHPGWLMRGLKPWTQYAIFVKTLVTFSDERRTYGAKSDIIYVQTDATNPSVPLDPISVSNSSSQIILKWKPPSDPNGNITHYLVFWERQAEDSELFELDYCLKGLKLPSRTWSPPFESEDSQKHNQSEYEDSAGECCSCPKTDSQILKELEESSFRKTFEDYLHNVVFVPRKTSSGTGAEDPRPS
Chain of Insulin receptor (Homo sapiens) (P06213 763-1382 limits assumed): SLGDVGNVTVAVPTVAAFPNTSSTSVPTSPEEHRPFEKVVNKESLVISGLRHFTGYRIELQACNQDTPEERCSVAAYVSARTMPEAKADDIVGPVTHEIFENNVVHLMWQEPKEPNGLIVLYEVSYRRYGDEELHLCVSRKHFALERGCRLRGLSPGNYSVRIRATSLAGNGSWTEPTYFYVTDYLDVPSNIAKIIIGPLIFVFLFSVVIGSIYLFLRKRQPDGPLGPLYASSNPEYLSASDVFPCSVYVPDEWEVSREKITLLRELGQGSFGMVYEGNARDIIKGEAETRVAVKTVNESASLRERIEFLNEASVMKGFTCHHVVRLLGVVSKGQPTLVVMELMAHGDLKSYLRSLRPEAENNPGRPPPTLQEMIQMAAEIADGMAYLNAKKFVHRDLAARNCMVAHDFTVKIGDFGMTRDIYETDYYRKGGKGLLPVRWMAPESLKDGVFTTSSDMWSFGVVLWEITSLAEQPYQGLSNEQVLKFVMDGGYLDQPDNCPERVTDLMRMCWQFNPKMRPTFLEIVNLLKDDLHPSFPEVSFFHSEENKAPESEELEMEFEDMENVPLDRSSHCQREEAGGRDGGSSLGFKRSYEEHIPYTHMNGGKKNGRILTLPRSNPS

[27] = biological target: Serine/threonine-protein kinase D1 (Homo sapiens) (UniProt Q15139); test: Inhibition of PKD1 assessed as residual enzyme activity at 10 uM
Chain of Serine/threonine-protein kinase D1 (Homo sapiens) (Q15139 whole entry): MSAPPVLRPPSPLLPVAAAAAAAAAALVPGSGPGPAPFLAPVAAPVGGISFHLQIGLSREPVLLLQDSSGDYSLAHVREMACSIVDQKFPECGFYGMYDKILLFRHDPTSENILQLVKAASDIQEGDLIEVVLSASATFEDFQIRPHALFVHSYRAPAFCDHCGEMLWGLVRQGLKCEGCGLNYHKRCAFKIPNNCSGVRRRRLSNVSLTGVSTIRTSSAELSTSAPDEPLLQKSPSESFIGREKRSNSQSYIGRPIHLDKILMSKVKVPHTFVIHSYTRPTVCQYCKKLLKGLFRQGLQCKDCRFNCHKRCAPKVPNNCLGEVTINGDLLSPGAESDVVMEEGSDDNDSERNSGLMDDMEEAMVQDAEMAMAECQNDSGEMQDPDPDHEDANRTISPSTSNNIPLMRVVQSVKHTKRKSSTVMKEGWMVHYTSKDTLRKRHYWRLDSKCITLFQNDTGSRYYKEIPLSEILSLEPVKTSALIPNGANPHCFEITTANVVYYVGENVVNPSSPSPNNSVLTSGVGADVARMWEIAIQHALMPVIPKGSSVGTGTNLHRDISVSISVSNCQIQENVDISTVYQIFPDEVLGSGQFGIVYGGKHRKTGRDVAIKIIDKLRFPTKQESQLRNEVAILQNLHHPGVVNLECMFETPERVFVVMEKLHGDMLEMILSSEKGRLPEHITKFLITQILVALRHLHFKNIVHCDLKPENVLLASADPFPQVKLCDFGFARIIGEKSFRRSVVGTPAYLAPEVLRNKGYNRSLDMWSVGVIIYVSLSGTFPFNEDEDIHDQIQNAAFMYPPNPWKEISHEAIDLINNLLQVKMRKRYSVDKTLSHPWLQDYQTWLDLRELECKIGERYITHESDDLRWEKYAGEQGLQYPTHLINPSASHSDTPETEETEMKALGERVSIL

Mus musculus [28] = test: Inhibition of cyclin-dependent kinase substrate RB phosphorylation in nude BALB/c mouse PBMC at 75 to 100 mg/kg, po measured after 24 hrs by immunostaining and flow cytometric analysis; format: organism-based; set-up: dose 75-100 mg/kg, route oral; details: in vivo; how it was run: as §1

Chain of Calcium/calmodulin-dependent protein kinase kinase 2 (Q96RR4 2-588 limits assumed): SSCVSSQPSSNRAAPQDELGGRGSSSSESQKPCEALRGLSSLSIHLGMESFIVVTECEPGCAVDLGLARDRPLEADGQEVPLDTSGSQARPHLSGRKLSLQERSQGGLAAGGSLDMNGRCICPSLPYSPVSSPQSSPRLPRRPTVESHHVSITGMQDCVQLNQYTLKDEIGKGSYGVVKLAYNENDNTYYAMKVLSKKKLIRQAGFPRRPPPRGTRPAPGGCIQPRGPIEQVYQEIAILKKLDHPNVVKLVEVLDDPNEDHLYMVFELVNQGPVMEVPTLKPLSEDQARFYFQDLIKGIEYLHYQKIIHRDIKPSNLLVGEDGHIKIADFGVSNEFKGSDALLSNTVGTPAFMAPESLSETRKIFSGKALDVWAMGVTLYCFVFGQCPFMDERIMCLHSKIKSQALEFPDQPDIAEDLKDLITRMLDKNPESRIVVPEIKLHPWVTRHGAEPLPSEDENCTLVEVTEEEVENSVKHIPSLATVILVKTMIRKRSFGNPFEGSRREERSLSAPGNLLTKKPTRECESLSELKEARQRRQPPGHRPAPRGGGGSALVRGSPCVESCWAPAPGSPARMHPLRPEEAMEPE

Work on `CC(C)c1cnn2c(NCc3ccccc3)cc(N[C@@H](CO)[C@H](O)CO)nc12` yielded an Activity [1] of 23%, an Activity [2] of 101% and an Activity (HCT-116 [3]) of 50%. The inhibition in vivo at 75 mg/kg (Mus musculus [4]) was 50%, the Activity [5] was 102% and the Activity (HCT-116 [6]) was “Active”. The inhibition [7] was “inactive”, the Activity (MCF7 [8]) was “Active” and the inhibition [9] was “Active”. It also gave a logD [10] of 3, an Activity [11] of 85% and a bioavailability [12] of 88%. For the same molecule, the “inhibition (INH)” value (Mus musculus [13]) was “Dose-dependent effect”, the inhibition [14] was “inactive” and the Activity (HCT-116 [15]) was “Dose-dependent effect”. The solubility [16] was 54 µM (≈ 20.8 µg/mL), the GI50 (MCF7 [17]) was 0.3 µM and the Activity [18] was 85%. For the same molecule, the Activity [19] was 97%, the Activity [20] was 68% and the inhibition [21] was “inactive”. The IC50 [22] was 3.73 µM, the IC50 [23] was 20 µM and the Activity (HCT-116 [24]) was “Active”. The half-life [25] was 2.97 h, the Activity [26] was 70% and the Activity [27] was 97%. The “inhibition (INH)” value (Mus musculus [28]) was “Not Active”.
